# ASAP1 GAP inh – inhibitors of human ASAP1 ArfGAP activity, primary screen, biochemical, fluorescence polarization; Arf-GAP with SH3 domain, ANK repeat and PH domain-containing protein 1 (Homo sapiens), …; ASAP1-stimulated ARF1 GTP hydrolysis, GDP FP detection; inhibition, % at 16.5 µM; 0.19% of 360,000 active; in the data active = inhibition above about 25%;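 also: 0% = vehicle with enzyme and substrate and 100% = no enzyme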
# Target sequence (Q9ULH1 325-724 limits assumed): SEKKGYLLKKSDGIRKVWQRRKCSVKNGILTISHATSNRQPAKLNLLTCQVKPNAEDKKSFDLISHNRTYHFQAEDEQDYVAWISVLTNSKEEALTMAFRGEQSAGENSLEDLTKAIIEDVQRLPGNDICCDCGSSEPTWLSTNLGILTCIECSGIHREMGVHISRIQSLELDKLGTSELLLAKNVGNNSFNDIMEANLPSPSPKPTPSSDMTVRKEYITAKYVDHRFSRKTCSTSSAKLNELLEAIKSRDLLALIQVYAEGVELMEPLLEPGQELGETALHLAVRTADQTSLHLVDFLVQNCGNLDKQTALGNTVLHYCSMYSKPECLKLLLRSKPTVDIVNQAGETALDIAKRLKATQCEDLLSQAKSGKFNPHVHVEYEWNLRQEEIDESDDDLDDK
# HGIII-sPLA2 inh – human group III sPLA2 inhibitors, primary screen, biochemical, QFRET, BODIPY PC-A2 liposome substrate | AID 743126, 2013 | 0.56% of 370,000 active | QFRET BODIPY PC-A2 liposome hydrolysis, fluorescence | Group 3 secretory phospholipase A2 (Homo sapiens), Q9NZ20 | inhibition, % at 12.2 µM;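 active = inhibition above mean plus 3 SD of compounds lying within the high and low control bounds, cut at about 19% in these data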;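 also: 0% = median of test compound wells and 100% = no enzyme DMSO wells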
# SKKanGAS inh – S. pyogenes SKKanGAS growth inhibitors in kanamycin, primary screen, streptokinase expression inhibitor project, SKKanGAS strain, BacTiter-Glo luminescence | 6 h | inhibition, % at 7.5 µM | 1.3% of 300,000 active | AID 1662, 2009;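 active = mean replicate score, as percent of positive control median, at least 50; inconclusive = mean below 50 but one replicate at or above 50; inactive = mean and every replicate below 50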;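 also: strain carries kanamycin resistance gene driven by streptokinase promoter and grows in 40 µg/ml kanamycin; loss of luminescence reflects streptokinase promoter inhibition or plain growth inhibition; 0% = median of DMSO wells and 100% = positive control at its reference dose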
# ARFGAP1 inh – inhibitors of rat ARFGAP1 GAP activity, primary screen, biochemical, fluorescence polarization, GDP tracer. ADP-ribosylation factor GTPase-activating protein 1 (Rattus norvegicus), Q62848. Arfgap1-stimulated ARF1 GTP hydrolysis, GDP FP detection. inhibition, % at 16.5 µM. 0.26% of 360,000 active;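 active = inhibition above a per-plate limit, mean inhibition of low control wells plus 3 SD, cut at about 25% in these data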;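 also: 0% = DMSO wells with enzyme and 100% = wells lacking Arfgap1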
# Target sequence (Q62848 1-136 limits assumed): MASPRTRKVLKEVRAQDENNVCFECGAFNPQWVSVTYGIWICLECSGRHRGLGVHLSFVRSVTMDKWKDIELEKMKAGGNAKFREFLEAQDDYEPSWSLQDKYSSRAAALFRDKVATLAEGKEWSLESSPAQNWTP
#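 Assay system: purified rat His6-Arfgap1 residues 1-136 (GAP domain); Reagent: human Δ17 ARF1 bound to GTP; Dosing: 16.5 µM single point, 1.26% DMSO; Times: GTP hydrolysis reaction 2 h at 25 °C; Signal: FP, GDP Alexa 633 tracer displaced from anti-GDP antibody, 620/688 nm; Measure: % inhibition from polarization.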
# Calb FLC – C. albicans growth inhibition with fluconazole, primary screen, CaCi-2 strain, Alamar Blue fluorescence | 0.57% of 300,000 active | growth inhibition, % (test concentration not listed) | AID 1979, 2009 | C. albicans CaCi-2 + fluconazole, 48 h;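 active = growth inhibition above about 58% in most replicates, limit read from the data, passing the limit was not always enough; inconclusive = exactly half the replicates above a set limit; inactive = most replicates below a set limit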;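 also: all wells also contain fluconazole at 8 µg/ml as a sub-toxic cotreatment; 0% = median of DMSO wells and 100% = median of geldanamycin control wells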
# * hit, by the source's call; ? = inconclusive; · = not tested or not shown. Sampled rows, rich in hits. Any-hit rate of the full collection: about 2.3%.
SMILES,ASAP1 GAP inh,HGIII-sPLA2 inh,SKKanGAS inh,ARFGAP1 inh,Calb FLC
Cc1[nH]c2ccccc2c1C(c1ccccn1)N1CCCC1 (stereo unspecified),11,0,-1,-1,4
CCOC(=O)c1cnc2c3c(noc13)CCC2,3,6,·,-4,·
O=C(/C=C/c1ccc(NC(=O)c2ccccc2-c2ccccc2C(=O)O)cc1)c1ccccc1,-7,-40,0,-2,98*
Cc1ccc(C)c(-c2nnc(NC(=O)CCS(=O)(=O)c3ccccc3)o2)c1,5,-4,51*,13,-8
COc1ccc2c(c1)[C@@H](NC(=O)C(F)(F)F)[C@@H]1CCCC[C@]21c1ccccc1,-3,11,·,14,·
COc1ccc(-c2nc(C)c(C(C)=O)n2O)cc1[N+](=O)[O-],8,6,4,4,52
O=C(/C=C/c1ccccc1)NC(NC(=S)Nc1cccc(Cl)c1)C(Cl)(Cl)Cl (stereo unspecified),-1,-8,101*,9,1
COc1ccc2cc(C3CC(c4ccco4)=NN3S(C)(=O)=O)c(Cl)nc2c1 (stereo unspecified),11,6,3,4,-4
Cc1cc(N/N=C/c2ccc(O)cc2O)c2ccccc2n1,-8,11,2,-2,12
CC1(C(=O)NS(=O)(=O)c2ccc(F)cc2F)CCN1C(=O)C/C=C/c1ccccc1 (stereo unspecified),15,-4,·,-1,·
CCOC(=O)C1=C(c2ccccc2)N=c2s/c(=C\c3cccc(O)c3)c(=O)n2C1c1cccs1 (stereo unspecified),-1,-3,54*,9,0
O=C(N/N=C/c1cc(Br)ccc1O)c1ccncc1,1,-11,104*,9,-18
COc1ccc(CC(=O)NC(=S)NNC(=O)COc2c(C)cccc2C)cc1,5,5,97*,-5,14
Nc1nc(N)c2cc(Sc3ccc4ccccc4c3)ccc2n1,9,4,109*,10,100*
COC(=O)c1ccc(C(=O)OC)c(NC(=O)CN(C)Cc2cccc(Cl)c2Cl)c1,9,1,69*,-3,-4
O=C(Cc1ccccc1)Nn1c(-c2ccccc2)nc2ccccc2c1=O,-1,15,2,1,-23
O=c1c2ccccc2nc(-c2ccc(Cl)c(Cl)c2)n1O,-1,-3,37,8,50
C[C@H](CO)N1C[C@H](C)[C@@H](CN(C)Cc2ccccc2)OCCCC[C@H](C)Oc2ccc(N(C)C)cc2C1=O,14,17,·,7,·
CCOc1ccc(-n2c(SCC(=O)Nc3cc4oc5ccccc5c4cc3OC)nnc2-c2cccc(Cl)c2)cc1,·,3,·,·,·
Cc1nnc(SCC2=C(C(=O)O)N3C(=O)C(NC(=O)c4cccc(F)c4F)C3SC2)s1 (stereo unspecified),2,-4,120*,-2,-12
CCCc1sc(N/N=C/c2ccccn2)nc1-c1ccc(Br)cc1,-3,16,67*,7,-31
C=C(C)COc1ccc(-c2nc(N)ncc2-c2ccc(Br)cc2)c(O)c1,2,-6,96*,11,0
NC(N)=N/N=C/c1ccc(OCc2ccc(Cl)cc2)cc1,19,0,28,-4,111*
CC1(O)CC(c2ccc(Cl)cc2)=NN1C(=O)c1ccc([N+](=O)[O-])cc1 (stereo unspecified),8,-8,-11,8,95*
COc1ccc(C(Nc2cc(C)ccn2)c2ccc3ccc(C)nc3c2O)cc1 (stereo unspecified),1,7,61*,-6,-1
SMILES,ASAP1 GAP inh,HGIII-sPLA2 inh,SKKanGAS inh,ARFGAP1 inh,Calb FLC
Cc1ccc2c(c1)C(CS(=O)(=O)NCCc1ccccc1)NC2 (stereo unspecified),·,0,·,·,·
O=C1[C@H]2C(c3ccccc3)=NN(c3ccccc3)[C@H]2C(=O)N1c1ccccc1,3,-4,89*,-1,13
O=C(Nc1nnc(-c2ccccc2)o1)c1nc2ccccc2s1,2,6,92*,-2,23
Cc1ccc(Cn2nnc3c(=O)[nH]c(C4CCN(S(=O)(=O)c5ccc(S(=O)(=O)NC6CC6)cc5)CC4)nc32)cc1,8,-69,28,2,-3
Fc1cccc(C2NN=C(c3ccccc3)S2)c1 (stereo unspecified),-3,-5,0,-4,-19
Cc1ccc(NC(=O)c2nc(S(=O)(=O)Cc3ccccc3C)ncc2Cl)cc1C,-4,-10,68*,-11,-3
N#Cc1ccc(-c2ccc(C3Nc4ccccc4C(=O)N3O)o2)cc1 (stereo unspecified),4,-15,·,4,·
CC(/C=C/c1ccco1)=N\NC(=O)CNc1ccc2ccccc2c1,10,-2,10,1,116*
O=[N+]([O-])c1ccc(C2CN=C(Nc3ccccc3)S2)cc1 (stereo unspecified),-4,-3,17,2,-31
COC(=O)c1cc(NC(=O)CC2SC(=Nc3ccccc3)N(CCc3c[nH]c4ccccc34)C2=O)cc(C(=O)OC)c1 (stereo unspecified),28*,-18,25,16,-6
CCOc1ccc(/C(O)=C2/C(=O)C(=O)N(c3ccccn3)C2c2ccc(C)cc2)c(C)c1 (stereo unspecified),8,-18,40,-7,-3
CCOC(=O)c1cc([N+](=O)[O-])c([N+](=O)[O-])cc1NC(C)=O,5,6,-1,2,106*
CCCCCCNC(=O)C1CSCCS(=O)(=O)N1Cc1ccccc1 (stereo unspecified),·,-1,·,·,·
CCOc1ccccc1NC(=O)C(NCC1CCCCC1)c1ccccc1 (stereo unspecified),2,-6,55*,13,0
O=C(NC(=S)Nc1ccc(O)cc1)c1cncc(Br)c1,6,22*,6,11,1
O=C(CN1c2ccccc2Sc2ccccc21)NNC(=O)Nc1cccc(Cl)c1,1,-8,50*,5,1
Nc1nonc1C(=O)NCCN=Cc1cc(Cc2ccccc2)cc(Br)c1O,·,·,52*,·,-2
CCOC(=O)c1ccc(NC(=O)c2nc(S(=O)(=O)Cc3ccccc3)ncc2Cl)cc1,-5,-4,82*,13,-2
COc1nnc(-c2ccc(N3CCOCC3)c(NC(C)=O)c2)c2ccccc12,4,2,-5,-10,29
Cc1cccc(NC(=O)c2nc[nH]c2C(=O)N[C@@H](CC(C)C)C(=O)OCc2ccccc2)c1,6,-19,92*,16,4
